hiPSC survival – increases survival of single human iPS cells; hiPSC single-cell survival, ATPlite luminescence; 100% = ROCK inhibitor wells, 0% = DMSO; survival enhancement, % at 20 µM; hit rate 0.044% among 360,000; in the data active means survival enhancement above about 18%;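 further: cells exposed to compounds for 16 hours before the ATP read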
SKN-1 inh – blocks SKN-1 activity in C. elegans | C. elegans VP596 Pgst-4::GFP/RFP ratio, acrylamide-induced, 24 h | AID 624304 | inhibition, % at 21.8 µM | hit rate 0.49% among 360,000;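 active means interference check ratio from 0.5 to 1.5 plus GFP to RFP signal ratio inhibition reaching or exceeding a fixed threshold, cut at about 30% in these data, passing the limit was not always enough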
NRP1-CendR mod – modulators of CendR peptide binding to human neuropilin-1; O14786; FAM-RPARPAR peptide binding to NRP-1, fluorescence polarization; inhibition, % at 25 µM; hit rate 0.85% among 360,000; AID 602438;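 active means inhibition or corrected inhibition above about 18%, plus a signal ratio from 0.5 to 1.5, limit read from the data, passing the limit was not always enough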
MT1-MMP act inh – blocks activation of human MT1-MMP; GFP/RFP ratio change, % at 20 µM; hit rate 0.061% among 360,000; AID 651647; HT1080 RFP-PRO-GFP cells, GFP/RFP ratio fluorescence, overnight; percent of plate control window, DMSO zero;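 active means GFP/RFP ratio change of at least 30% with cell ATP level not reduced by more than half and red fluorescence within 50% of control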
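Test system: HT1080 cells expressing an RFP-PRO-GFP fluorescent reporter construct / Compound dosing: single-point 20 µM compound, 1% DMSO / Schedule: cells overnight before dosing, compound overnight, 37 °C, 5% CO2 / Evaluation: GFP/RFP fluorescence ratio / Control set: DMSO and RFP-L50D-GFP cell wells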
* marks the source's active call; other numbers are inactive results; . = no result given. The list is not random: actives were taken first. Their share in the collection is about 1.4%.

SMILES	hiPSC survival	SKN-1 inh	NRP1-CendR mod	MT1-MMP act inh
O=C(CCCN=C1NS(=O)(=O)c2ccccc21)OCC(=O)c1ccc(Br)cc1	0	4	10	-1
Cc1noc(C)c1COc1cccc(C(=O)Oc2ccc3c(c2)OCO3)c1	-2	2	-12	-6
CCCCNc1cc(=O)oc2ccccc12	-2	30*	-13	2
Cc1cccc(C)c1OCc1cc(C(=O)N2CCN(C3CCCC3)CC2)no1	0	50*	-8	-1
COc1cccc(NS(=O)(=O)c2c(C(=O)N3CCCCCC3)c(C)n(C)c2C)c1	0	3	6	-3
CCCCC[C@H]1CN(Cc2ccc(OC)cc2)C(=O)[C@@H]1CC(=O)NCc1ccccc1	1	4	-1	-1
COc1cccc(NC(=S)N(Cc2cccc(Br)c2)CC2CCC(C(=O)O)CC2)c1 (stereo not drawn)	0	-2	30*	-3
COc1cccc(CNC(=O)c2cccc(S(=O)(=O)N3CCN(Cc4ccccc4)CC3)c2)c1	-1	4	-1	2
CCOC(=O)N1CCN(C(=O)c2cnn3c(C(F)F)cc(-c4ccc(C)cc4)nc23)CC1	-3	-1	20*	1
COc1ccc(C2CC(c3ccccc3)Nc3nc(NC(=O)c4cccs4)nn32)cc1 (stereo not drawn)	-1	-5	31*	8
Cc1ccc(N2C(=O)C(Cl)=C(N3CCN(C)CC3)C2=O)c(C)c1	7	-6	32*	-2
COc1ccc(CN(C)CC(O)COc2ccc(C(=O)c3ccccc3)cc2)c(OC)c1OC (stereo not drawn)	0	-21	-4	0
O=C(NC(=O)N1CCCCC1)c1ccccc1	3	-11	26*	-2
Fc1ccc(CSc2nnc(-c3cccs3)o2)cc1	3	58*	2	6
COC(=O)c1c(C)n(-c2ccccc2)c2ccc(O)cc12	-1	10	-2	-4
CCOc1cc(C(c2c(O)nc(SC)[nH]c2=O)c2c(O)nc(SC)[nH]c2=O)ccc1O	-1	-10	30*	-37
C=C[C@]12CC[C@H](OC(C)=O)CC1=CCC1C2CC[C@@]2(C)C1CCC21OCCO1 (stereo partly drawn)	-1	6	22*	3
C[C@H]1CN([C@@H](C)CO)C(=O)c2cccc(NC(=O)Nc3ccc(C(F)(F)F)cc3)c2O[C@@H]1CN(C)S(=O)(=O)c1ccc(Cl)cc1	7	23	0	-1
Cc1cc([N+](=O)[O-])cc2c1NC(c1ccccn1)C1CC=CC21 (stereo not drawn)	0	-2	5	2
COc1cc(-c2noc(C3CCCN(C(=O)c4ccccc4)C3)n2)cc(OC)c1OC (stereo not drawn)	4	2	-1	13
O=C(NCc1ccc(F)cc1)c1cnc(-c2ccccn2)nc1C(F)(F)F	-4	26	29*	-8
CC(C)NC(=O)N(C)C[C@H]1Oc2ccc(NC(=O)Nc3ccccc3)cc2C(=O)N([C@@H](C)CO)C[C@@H]1C	5	12	9	1
O=C(COC(=O)c1ccc(S(=O)(=O)C(F)F)cc1)Nc1cccnc1Cl	0	18	-6	7
Clc1ccc(-c2csc(N/N=C\c3cccnc3)n2)cc1	-2	2	-7	-1
Cc1ccc(C2CC(=O)c3cnc(N4CCN(c5ccccc5)CC4)nc3C2)cc1 (stereo not drawn)	-1	-1	-3	4
SMILES	hiPSC survival	SKN-1 inh	NRP1-CendR mod	MT1-MMP act inh
COC(=O)c1nc(NC(=O)c2ccccc2Br)n[nH]1	-2	0	-1	2
COc1cc(C2CC(=O)Oc3c(C(CCN4CCCC(C)C4)c4ccc(N(C)C)cc4)c(OC)cc(OC)c32)cc(OC)c1OC (stereo not drawn)	-6	7	25*	4
Cc1ccccc1NC(=O)CSC1=C(C#N)C(c2ccsc2)CC(=O)N1 (stereo not drawn)	-2	38*	10	4
COc1ccc(/C=N/N=C2\CC3CCC2(C)C3(C)C)cc1O (stereo not drawn)	2	14	2	-2
N/C(=N\OC(=O)c1cccc(Br)c1)c1ccncc1	2	46*	-1	1
CCCCn1nnnc1C(c1cc2ccccc2o1)N1CCN(c2c(C)cccc2C)CC1 (stereo not drawn)	0	-6	26*	-14
COC(=O)c1nc(-c2ccc(C)cc2)oc1N(C)C	2	-4	2	-3
CC1CC(C)CN(CCCSc2ccccc2)C1 (stereo not drawn)	0	4	30*	2
O=C(O)CCSc1nnc(COc2cccc3cccnc23)n1-c1ccccc1	1	0	26*	-2
Cc1nn(Cc2ccccc2Cl)c2sc(C(=O)Nc3ccccc3N3CCOCC3)cc12	-1	12	2	-1
CCOC(=O)C1=C(C)N(CCCC(=O)O)C(=O)NC1c1ccc(OC)cc1 (stereo not drawn)	-2	-21	26*	2
CCCC1(C2CCCC2)NC(=O)NC1=O (stereo not drawn)	2	21	-11	1
Cc1cc(C)cc(N(CCC(=O)O)S(=O)(=O)c2ccc3ccccc3c2)c1	-1	-7	42*	5
COc1ccc(CN2CCNC(=O)C2CC(=O)NCCCn2cccn2)cc1C (stereo not drawn)	0	4	3	-2
COc1ccccc1NC(=O)N(Cc1ccco1)Cc1cc2cccc(C)c2[nH]c1=O	4	16	26*	-3
COCOc1ccc(C=O)cc1OCOC	-1	-8	22*	3
Cc1oc(-c2ccccc2Cl)nc1CS(=O)CC(=O)NCc1ccc2c(c1)OCO2 (stereo not drawn)	0	-10	10	4
CN(C)C(CNC(=O)c1cccc(S(=O)(=O)N2CCN(c3ccc(F)cc3)CC2)c1)c1ccccc1 (stereo not drawn)	0	46*	1	-6
COc1ccc(CN(C)CCCn2cnc3c(OCc4ccccc4)ncnc32)cc1	2	0	-6	1
COc1ccc(C(NC(=O)C(C)(C)C)NC(=O)C(C)(C)C)cc1	0	-3	20*	-2
O=C1CCC[C@@H]2Cc3nc4cc5c(cc4cc3[C@@H]3CCN1[C@H]23)OCO5	-3	4	24*	-4
COc1ccc(/C=N/c2oc(-c3ccccc3)cc2C#N)cc1OC	2	21	-9	-1
C=CCN(C(=O)CSc1nc2c(sc3ccccc32)c(=O)n1CCN(CC)CC)c1ccccc1	0	0	25*	-1
CCCCNC(=O)OCC(CC)NC(=O)OCC(C)C (stereo not drawn)	-2	36*	1	1
O=C(NCCC1=CCCCC1)NC1CCCCC1	-2	55*	-4	-3
COc1ccccc1C(=O)Nc1onc(C)c1C#N	-2	-2	20*	-5
CC1=C(C(=O)NCc2ccc(Cl)cc2)C2(CCC(C)CC2)OC1=O (stereo not drawn)	0	7	37*	2
O=C(Nc1sc2c(c1C(=O)c1ccc(Cl)cc1)CCCC2)c1cccnc1	4	35*	0	-6

Compound activity as filed in PubChem.
